Measurements published in ChEMBL document CHEMBL5303300, “EUbOPEN Chemogenomics Library - Multiplex” (2023).
Where “and” joins values, the source holds several entries; their conditions need not be identical. Equal entries are not always repeated.

Test system: HEK-293T
Experiment: Multiplex assay against HEK293T
Type: toxicity, cell-based
Conditions: human, number of replicates 2
Method in brief: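 On a CQ1 microscope at 37°C and 5% CO2, live cells were imaged after compound addition. They had been stained at seeding with Hoechst33342, BioTracker Green Microtubule Cytoskeleton Dye, MitoTracker Red and Annexin V Alexa Fluor 680. CellPathfinder machine-learning gating assigned cells to Hoechst high-intensity objects or normal cells, normal cells to healthy, pyknosed or fragmented nuclei, and pyknosed cells to mitotic or apoptotic. Tubulin, mitochondrial-mass and membrane-permeability phenotypes are per cents of healthy-nucleus cells.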

[1] = 12 h, 1 µM, compound concentration 1 uM
[2] = 12 h, 10 µM, compound concentration 10 uM
[3] = 24 h, 1 µM, compound concentration 1 uM
[4] = 24 h, 10 µM, compound concentration 10 uM
[5] = 48 h, 1 µM, compound concentration 1 uM
[6] = 48 h, 10 µM, compound concentration 10 uM

CCN1CCN(Cc2ccc(C(=O)Nc3ccc(C)c(Oc4ccc5c(c4)CC(=O)N5)c3)cc2C(F)(F)F)CC1.Cl.Cl
Population Apoptotic (%) [1]: 43% and 61%
Population Fragmented Nuclei (%) [1]: 3% and 7%
Population Healthy Nuclei (%) [1]: 83% and 79%
Population Hoechst High Intensity Objects (%) [1]: 6% and 8%
Population Membrane Permeable-Phenotype (%) [1]: 2%
Population Mitochondria Different-Phenotype (%) [1]: 24% and 20%
Population Mitotic Cells (%) [1]: 56% and 38%
Population Normal (%) [1]: 93% and 91%
Population Pyknosed Nuclei (%) [1]: 12% and 13%
Population Tubulin-Different-Phenotype (%) [1]: 64% and 61%
Total Cell Count [1]: 609 and 592
Population Apoptotic (%) [2]: 68% and 69%
Population Fragmented Nuclei (%) [2]: 6% and 5%
Population Healthy Nuclei (%) [2]: 80% and 81%
Population Hoechst High Intensity Objects (%) [2]: 12% and 10%
Population Membrane Permeable-Phenotype (%) [2]: 6% and 2%
Population Mitochondria Different-Phenotype (%) [2]: 30% and 42%
Population Mitotic Cells (%) [2]: 31% and 30%
Population Normal (%) [2]: 87% and 89%
Population Pyknosed Nuclei (%) [2]: 13% and 12%
Population Tubulin-Different-Phenotype (%) [2]: 96% and 95%
Total Cell Count [2]: 598 and 606
Population Apoptotic (%) [3]: 40% and 52%
Population Fragmented Nuclei (%) [3]: 4% and 3%
Population Healthy Nuclei (%) [3]: 88% and 89%
Population Hoechst High Intensity Objects (%) [3]: 7% and 8%
Population Membrane Permeable-Phenotype (%) [3]: 2%
Population Mitochondria Different-Phenotype (%) [3]: 9%
Population Mitotic Cells (%) [3]: 59% and 47%
Population Normal (%) [3]: 92% and 91%
Population Pyknosed Nuclei (%) [3]: 7% and 6%
Population Tubulin-Different-Phenotype (%) [3]: 45% and 47%
Total Cell Count [3]: 907 and 801
Population Apoptotic (%) [4]: 58% and 78%
Population Fragmented Nuclei (%) [4]: 7% and 5%
Population Healthy Nuclei (%) [4]: 78% and 81%
Population Hoechst High Intensity Objects (%) [4]: 15%
Population Membrane Permeable-Phenotype (%) [4]: 4% and 2%
Population Mitochondria Different-Phenotype (%) [4]: 40% and 44%
Population Mitotic Cells (%) [4]: 41% and 21%
Population Normal (%) [4]: 84%
Population Pyknosed Nuclei (%) [4]: 14% and 12%
Population Tubulin-Different-Phenotype (%) [4]: 97% and 95%
Total Cell Count [4]: 517 and 556
Population Apoptotic (%) [5]: 12% and 23%
Population Fragmented Nuclei (%) [5]: 10% and 6%
Population Healthy Nuclei (%) [5]: 85% and 87%
Population Hoechst High Intensity Objects (%) [5]: 9% and 8%
Population Membrane Permeable-Phenotype (%) [5]: 5% and 3%
Population Mitochondria Different-Phenotype (%) [5]: 0% and 1%
Population Mitotic Cells (%) [5]: 87% and 76%
Population Normal (%) [5]: 90% and 91%
Population Pyknosed Nuclei (%) [5]: 4% and 5%
Population Tubulin-Different-Phenotype (%) [5]: 22% and 28%
Total Cell Count [5]: 2293 and 1602
Population Apoptotic (%) [6]: 75%
Population Fragmented Nuclei (%) [6]: 10% and 14%
Population Healthy Nuclei (%) [6]: 76% and 73%
Population Hoechst High Intensity Objects (%) [6]: 14% and 17%
Population Membrane Permeable-Phenotype (%) [6]: 13% and 5%
Population Mitochondria Different-Phenotype (%) [6]: 12% and 13%
Population Mitotic Cells (%) [6]: 25%
Population Normal (%) [6]: 85% and 82%
Population Pyknosed Nuclei (%) [6]: 12%
Population Tubulin-Different-Phenotype (%) [6]: 94% and 93%
Total Cell Count [6]: 709 and 749

CN1CCc2cc(Cl)c(O)cc2[C@@H](c2ccccc2)C1.Cl
Population Apoptotic (%) [1]: 48% and 46%
Population Fragmented Nuclei (%) [1]: 3% and 4%
Population Healthy Nuclei (%) [1]: 84% and 85%
Population Hoechst High Intensity Objects (%) [1]: 7% and 5%
Population Membrane Permeable-Phenotype (%) [1]: 5% and 3%
Population Mitochondria Different-Phenotype (%) [1]: 23% and 12%
Population Mitotic Cells (%) [1]: 51% and 53%
Population Normal (%) [1]: 92% and 94%
Population Pyknosed Nuclei (%) [1]: 12% and 10%
Population Tubulin-Different-Phenotype (%) [1]: 50% and 47%
Total Cell Count [1]: 505 and 645
Population Apoptotic (%) [2]: 40% and 55%
Population Fragmented Nuclei (%) [2]: 4%
Population Healthy Nuclei (%) [2]: 87% and 85%
Population Hoechst High Intensity Objects (%) [2]: 6% and 8%
Population Membrane Permeable-Phenotype (%) [2]: 3% and 4%
Population Mitochondria Different-Phenotype (%) [2]: 11%
Population Mitotic Cells (%) [2]: 59% and 45%
Population Normal (%) [2]: 93% and 91%
Population Pyknosed Nuclei (%) [2]: 8% and 9%
Population Tubulin-Different-Phenotype (%) [2]: 54% and 52%
Total Cell Count [2]: 819 and 669
Population Apoptotic (%) [3]: 47% and 31%
Population Fragmented Nuclei (%) [3]: 6% and 5%
Population Healthy Nuclei (%) [3]: 83% and 88%
Population Hoechst High Intensity Objects (%) [3]: 7%
Population Membrane Permeable-Phenotype (%) [3]: 1% and 3%
Population Mitochondria Different-Phenotype (%) [3]: 8% and 3%
Population Mitotic Cells (%) [3]: 52% and 68%
Population Normal (%) [3]: 92%
Population Pyknosed Nuclei (%) [3]: 9% and 6%
Population Tubulin-Different-Phenotype (%) [3]: 25% and 24%
Total Cell Count [3]: 778 and 975
Population Apoptotic (%) [4]: 38% and 37%
Population Fragmented Nuclei (%) [4]: 7% and 8%
Population Healthy Nuclei (%) [4]: 88% and 87%
Population Hoechst High Intensity Objects (%) [4]: 8% and 7%
Population Membrane Permeable-Phenotype (%) [4]: 5% and 4%
Population Mitochondria Different-Phenotype (%) [4]: 3%
Population Mitotic Cells (%) [4]: 61% and 62%
Population Normal (%) [4]: 91% and 92%
Population Pyknosed Nuclei (%) [4]: 4%
Population Tubulin-Different-Phenotype (%) [4]: 35% and 38%
Total Cell Count [4]: 1332 and 988
Population Apoptotic (%) [5]: 10% and 5%
Population Fragmented Nuclei (%) [5]: 10% and 11%
Population Healthy Nuclei (%) [5]: 85% and 84%
Population Hoechst High Intensity Objects (%) [5]: 8% and 9%
Population Membrane Permeable-Phenotype (%) [5]: 3% and 6%
Population Mitochondria Different-Phenotype (%) [5]: 1% and 0%
Population Mitotic Cells (%) [5]: 89% and 94%
Population Normal (%) [5]: 91% and 90%
Population Pyknosed Nuclei (%) [5]: 3%
Population Tubulin-Different-Phenotype (%) [5]: 10% and 14%
Total Cell Count [5]: 1964 and 2487
Population Apoptotic (%) [6]: 6% and 16%
Population Fragmented Nuclei (%) [6]: 22% and 20%
Population Healthy Nuclei (%) [6]: 75% and 77%
Population Hoechst High Intensity Objects (%) [6]: 9% and 10%
Population Membrane Permeable-Phenotype (%) [6]: 10%
Population Mitochondria Different-Phenotype (%) [6]: 0%
Population Mitotic Cells (%) [6]: 93% and 83%
Population Normal (%) [6]: 90% and 89%
Population Pyknosed Nuclei (%) [6]: 2%
Population Tubulin-Different-Phenotype (%) [6]: 20% and 21%
Total Cell Count [6]: 3504 and 2430
